MPTP block: blocks calcium-induced mitochondrial swelling | isolated mouse mitochondria, Ca2+ swelling absorbance, 30 min | inhibition, % at 10 µM | 360,000 compounds, 1.4% hits | AID 602449;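 active means inhibition of 50% or more, scaled per plate between neutral and stimulator controls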;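 further: 0% = DMSO wells given calcium and 100% = 1 mM EGTA wells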
CHOP inh: inhibitors of CHOP induction in ER stress response; inhibition, % at 10 µM; CHO-K1 CHOP-promoter luciferase, tunicamycin-induced, 15-18 h; 220,000 compounds, 3.8% hits;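 active means compounds that reduced the stress-induced luciferase reporter signal by more than about 70% of percent inhibition, limit read from the data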;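 further: 0% = tunicamycin plus vehicle and 100% = wells without tunicamycin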
UPR XBP1 act: adaptive UPR (XBP1) activation. 330,000 compounds, 0.33% hits. AID 463104. activation, % at 20 µM. CHO-XBP1 luciferase reporter, IRE1-XBP1 UPR activation, luminescence; percent of tunicamycin response, DMSO as zero;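 active means versus positive control, 20 µM dose yields 30% or more activation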;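 further: 100% = tunicamycin at 10 µg/mL and 0% = DMSO only wells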
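Material: CHO-XBP1 cells stably carrying IRE1-XBP1-driven luciferase reporter / Amount: 1000 cells per well / Compound: 20 µM, 1% DMSO / Times: 6 h treatment, 37 °C / Detection: luciferase luminescence / Measure: % activation of reporter signal versus tunicamycin and DMSO controls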
UPR CHOP act: apoptotic UPR (CHOP) activation; CHO-CHOP luciferase reporter, luminescence; percent of tunicamycin response over DMSO baseline; activation, % at 10 µM; 330,000 compounds, 0.34% hits; AID 449763;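 active means at 10 µM dose, activation of 40% or more, normalized to positive control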;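 further: 100% = tunicamycin at 10 µg/mL and 0% = DMSO alone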
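Assay system: CHO-CHOP cells, stable luciferase reporter of PERK-eIF2a-CHOP signalling / Buffer or medium: F12 plus 10% serum / Compound dosing: one dose, 10 µM in 0.5% DMSO / Times: 6 h compound treatment, 37 °C / Technique: luciferase luminescence / Read-out: % reporter activation, DMSO baseline versus tunicamycin full activation / Benchmarks: tunicamycin and DMSO controls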
aDG glyco act: increases alpha dystroglycan glycosylation | Pro5-aDG cells, alpha-DG glycosylation AlphaScreen (IIH6); 0% Pro5, 100% B10-LARGE cell signal | activation, % at 10 µM | 360,000 compounds, 0.22% hits;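 active means activation of at least 8% versus controls, or a plate z-score of at least 8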;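 further: Pro5 are CHO cells carrying HIG-tagged alpha-DG that lacks glycosylation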
NR3A LBD binder: modulates the human NR3A ligand-binding domain. 340,000 compounds, 2.5% hits. NR3A LBD differential scanning fluorimetry, Tm shift; 0% = protein alone, 100% = glycine-bound protein. Tm shift relative to glycine control, % at 25 µM;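 active means melting temperature shift of at least 10% of the positive control shift, at one fixed dose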
* hit, by the source's call; . = no result given. An excerpt weighted towards active compounds, which were near 5.6% of everything screened.

SMILES | MPTP block | CHOP inh | UPR XBP1 act | UPR CHOP act | aDG glyco act | NR3A LBD binder
COc1cccc(CN(C(=O)c2ccc([N+](=O)[O-])cc2)C2CCS(=O)(=O)C2)c1 (centres undefined) | -1 | . | -2 | -3 | 0 | -3
CCOc1ccc(NC(=O)c2cc3ccccc3cc2OC)cc1 | 2 | . | 1 | 2 | 0 | 32*
CC(C)c1ccc(-c2nc3ccccc3s2)cc1 | 1 | 93* | -7 | -9 | 0 | 1
CCn1nc(C)c(Br)c1Nc1ccc(Br)cc1 | 1 | 42 | 4 | -2 | 0 | -1
Nc1c2c(nn1-c1ccc(F)cc1)CSC2 | 0 | . | -1 | -1 | -1 | 0
Cc1ccc(C(=O)Nc2sc(C)c(C)c2C(=O)c2ccccc2)cc1 | 4 | 32 | 0 | 1 | 0 | 20*
COc1ccccc1C(=O)NCC(=O)N1CCN(c2ncccn2)CC1 | -3 | . | -1 | -1 | 0 | 1
CC(=NNC(=O)c1cccc(S(=O)(=O)N2CCOCC2)c1)c1ccccc1 | -2 | . | 3 | 4 | 0 | 0
COc1ccc(-c2nc(CN3CCN(c4cc(C)nc(C)c4)CC3)c(C)o2)c2ccccc12 | -2 | 31 | 7 | 2 | 6 | -1
Cc1ccc(NC(=O)C2OCCc3ccccc32)cc1 (centres undefined) | 1 | 29 | 5 | 4 | 0 | 0
O=C(NCCN1C(=O)S/C(=C\c2ccccc2)C1=O)C1CCN(S(=O)(=O)c2cccs2)CC1 | 5 | 19 | 3 | 1 | 0 | 15*
COc1cc(/C=N\Nc2ccc([N+](=O)[O-])cc2)ccc1OCC(=O)Nc1ccc(C)c(C)c1 | 4 | 78* | . | . | 0 | 17*
Cc1ccccc1-c1nc(-c2ccc(NC(=O)c3ccc4c(c3)OCO4)cc2)no1 | 8 | 40 | 3 | 0 | 0 | 34*
C[C@H](CO)N1C[C@H](C)[C@@H](CN(C)C(=O)NC2CCCCC2)Oc2c(NC(=O)Nc3ccc(C(F)(F)F)cc3)cccc2C1=O | 1 | . | 3 | 4 | 0 | 11*
CC1CN(S(=O)(=O)c2ccc(C(=O)Nc3nnc(-c4ccc5c(c4)CCCC5)o3)cc2)CC(C)O1 (centres undefined) | -16 | 104* | 0 | 5 | 0 | 2
O=C(CC(=O)c1ccccc1)Nc1ccc([N+](=O)[O-])cc1 | 38 | . | . | . | 0 | 20*
COc1ccc(-c2cc(C(F)(F)F)nc(NCc3ccco3)n2)cc1OC | 2 | 75* | 4 | 1 | 0 | -11
CCOc1ccc(C(C(=O)NC2CCCCC2)N(C(=O)Cc2cccs2)c2ccc(-n3cnnn3)c(OC)c2)cc1 (centres undefined) | 0 | 84* | 0 | 1 | 0 | -2
COc1ccc(-n2nc(C(=O)NCC(=O)N3CCN(c4ccccc4)CC3)c3ccccc3c2=O)cc1OC | 0 | . | -3 | 4 | 0 | -1
CCOc1cc(C)c(Cl)cc1S(=O)(=O)NCc1ccco1 | 1 | 41 | -1 | -1 | 0 | 20*
CCCCCCC(C)n1[nH]c(=O)cc1N (centres undefined) | 2 | -3 | 1 | 1 | 0 | -1
O=C(Cn1cnc2c(cnn2-c2ccccc2)c1=O)N1CCOCC1 | -1 | 15 | 7 | 2 | 0 | 0
Cc1ccc(Oc2nc(-c3ccccc3)ncc2S(C)(=O)=O)cc1 | -2 | 28 | 6 | 1 | 0 | 0
Cc1cccc(NC(=S)N/N=C/c2cccc(O)c2)c1C | 4 | -4 | 1 | 0 | 1 | -3
O=C1c2ccccc2C2N1CCCN2C(=O)c1sc2ccccc2c1Cl (centres undefined) | 3 | . | . | . | 2 | .
SMILES | MPTP block | CHOP inh | UPR XBP1 act | UPR CHOP act | aDG glyco act | NR3A LBD binder
O=C(N/N=C/c1ccncc1)c1sc2ccccc2c1Cl | 1 | . | 0 | 1 | 0 | 13*
CCN(CC)c1ccc2c(O)cc(=O)oc2c1 | 0 | 3 | 1 | -1 | 0 | 0
O=C1CC(c2ccc(O)cc2)Oc2cc(O)ccc21 (centres undefined) | -1 | . | -1 | 2 | 0 | -4
Cc1ccc(-n2[nH]c(C)c(C=Nc3ccc4[nH]c(=O)[nH]c4c3)c2=O)cc1C | 0 | 81* | -1 | 2 | 0 | 16*
COc1ccc2[nH]c3c(c2c1)CCN1C(=O)N([C@@H](C)C(=O)NC2CCCCC2C)C(=O)[C@]31C (some centres undefined) | 0 | . | -2 | 0 | 0 | -2
COc1ccc(Nc2nc3ccc(OC)cc3s2)cc1 | -2 | 4 | 1 | 3 | 0 | 28*
Cc1cc(C)n(C(=O)CNc2cccc(Cl)c2C)n1 | 0 | 50 | 0 | 0 | 0 | 10*
O=C(O)c1ccc(Nc2nc(-c3cc4ccccc4oc3=O)cs2)cc1O | -1 | 3 | 1 | 0 | 0 | 5
C=CCn1c(-c2ccccc2)ccc(C#N)c1=O | 3 | 91* | -4 | 0 | 0 | 4
Cc1ccc(S(=O)(=O)N2CCCCC2)cc1NC(=O)CSc1ncnc2ccccc12 | 5 | -6 | -2 | 1 | 1 | -8
NC(CCCCc1ccccc1)c1cccc2ccccc12 (centres undefined) | . | . | -3 | -2 | . | .
CCN(CC)Cc1nc2c(c(=O)[nH]1)C1(CCCC1)Cc1ccccc1-2 | 0 | 84* | -1 | -1 | 0 | 0
CCC(C(=O)OCC(=O)NC(=O)NC(C)(C)C)c1ccccc1 (centres undefined) | -1 | 76* | -2 | -1 | 1 | -2
CCn1cc(C(=O)O)c(=O)c2cnc(N3CCN(C(=S)NC(=O)c4ccc(OC)cc4)CC3)nc21 | -2 | . | -3 | -1 | 0 | -1
FC(F)(F)c1cc(C(F)(F)F)n2nc(-c3sccc3-n3cccc3)cc2n1 | -4 | -20 | -3 | -2 | 0 | -1
O=C(COc1ccc(C(=O)c2ccccc2)cc1)NC1CCCCC1 | 3 | 32 | -2 | 3 | 0 | 1
N#CC(C(=S)Nc1ccccc1)c1nc2ccccc2[nH]1 (centres undefined) | 20 | -139 | 8 | 38 | 0 | 31*
Cc1ccccc1NCCC(=O)Nc1ccc(Cl)cc1 | 2 | . | 4 | 4 | 0 | 14*
CC(=O)Nc1ccc(-c2csc(NC(=O)CCCc3cccs3)n2)cc1 | 3 | 5 | 1 | 0 | 0 | 19*
CCOc1ccc(-c2nc(-c3cccnc3)no2)cc1 | 2 | 13 | -2 | -3 | 0 | 0
CCOc1cccc(C(=O)Nc2ccc3ccccc3c2)c1 | -1 | . | -8 | -4 | 1 | 30*
COc1cccc(CNc2nc(NCC3CC3)nc3ccsc23)c1OC | 4 | . | . | . | 1 | .

Bioassay records: PubChem BioAssay, several laboratories
